5HT1E antag – 5-HT1E receptor antagonists, primary screen, cell-based, HTS. 5-hydroxytryptamine receptor 1E (Homo sapiens), P28566. AID 571, 2007. 65,000 tested, 0.99% active. inhibition, % at 6 µM. CHO 5-HT1E Ga15 NFAT-bla reporter, FRET, antagonist;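 active = inhibition above a set limit, the mean inhibition across every tested compound plus 3 SD, cut at about 29% in these data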;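 note: signal is the 460 over 535 nm emission ratio of beta-lactamase substrate; 0% = agonist plus DMSO wells and 100% = wells without agonist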
5HT1a antag – human 5-HT1a receptor antagonists, primary screen, cell-based, CHO, Ga15 NFAT-bla reporter; CHO 5-HT1a Ga15 NFAT-bla reporter, antagonist mode; inhibition, % at 10 µM; 62,000 tested, 0.68% active; AID 612, 2007;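 active = inhibition above the mean of all tested compounds plus 3 SD, cut at about 43% in these data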;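 note: receptor stimulated by 5-CT agonist at 100 nM near EC80; beta-lactamase reporter measured by ratiometric fluorescence of a cleavable substrate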
5HT1a ag – human 5-HT1a receptor agonists, primary screen, cell-based, CHO, Ga15 NFAT-bla reporter | 5-hydroxytryptamine receptor 1A (Homo sapiens), P08908 | CHO 5-HT1a Ga15 NFAT-bla reporter, FRET ratio; 0% basal, 100% maximal reference agonist | activation, % at 10 µM | 65,000 tested, 0.56% active;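 active = activation above the screen-wide mean activation plus 3 SD, cut at about 19% in these data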;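 note: 0% = DMSO wells and 100% = 5-CT at EC100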
5HT1E ag – 5-HT1E receptor agonists, primary screen, cell-based, HTS. 65,000 tested, 0.69% active. 5-hydroxytryptamine receptor 1E (Homo sapiens), P28566. CHO 5-HT1E Ga15 NFAT-bla reporter, FRET; 0% DMSO wells, 100% control agonist wells. activation, % at 6 µM. AID 574, 2007;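 active = activation above a set limit, the screen-wide mean activation plus 3 SD, cut at about 8.5% in these data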;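 note: 100% = positive control agonist at 1 µM giving full maximal response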
S1P3 agonist – human S1P3 receptor agonists, primary screen, cell-based, primary and confirmation, NFAT-BLA reporter; AID 373, 2006; 60,000 tested, 0.1% active; S1P3 NFAT-BLA reporter cells, agonism, FRET ratio; relative to 1 µM S1P, basal subtracted; activation, % at 4.5 µM; Sphingosine 1-phosphate receptor 3 (Homo sapiens), Q99500;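 active = activation above the screen-wide mean plus 3 SD, cut at about 4.5% in these data, passing the limit was not always enough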
Target sequence (Q99500 whole entry, looked up): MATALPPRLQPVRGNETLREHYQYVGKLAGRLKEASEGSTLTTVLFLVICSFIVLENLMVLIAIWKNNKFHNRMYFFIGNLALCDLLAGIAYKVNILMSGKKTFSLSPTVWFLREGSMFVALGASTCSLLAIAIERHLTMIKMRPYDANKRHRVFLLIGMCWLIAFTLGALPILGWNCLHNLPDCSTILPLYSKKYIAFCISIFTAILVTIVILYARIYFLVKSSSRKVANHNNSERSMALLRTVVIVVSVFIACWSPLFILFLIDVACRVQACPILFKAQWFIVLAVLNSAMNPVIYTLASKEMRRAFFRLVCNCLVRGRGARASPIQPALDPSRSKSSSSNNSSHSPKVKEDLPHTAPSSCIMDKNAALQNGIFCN
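Material: Human S1P3 NFAT-BLA reporter CHO cells | Incubation: Overnight plating, 4 h compound 37 °C, 2 h substrate RT | Signal: FRET β-lactamase substrate fluorescence, excitation 405 nm, 460/535 nm emission ratio, background-subtracted | Compound: 4.5 µM final, single dose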
S1P1 ag pot – S1P1 agonists and agonism potentiators, primary screen, cell-based, primary and confirmation screens, CRE-bla reporter; S1P1 CRE-bla cells, forskolin, beta-lactamase FRET, potentiator mode; S1P1 agonist co-added at EC20, 2 nM; 100% = saturating reference agonist, 0% = basal; Sphingosine 1-phosphate receptor 1 (Homo sapiens), P21453; activation, % at 9.5 µM; AID 449, 2006; 56,000 tested, 0.57% active;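 active = activation above a cutoff set at the mean activation of all tested compounds plus 3 SD, cut at about 54% in these data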;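 note: forskolin at 4 µM as EC80 and the EC20 agonist is SEW2871; 100% = SEW2871 at its EC100 plus forskolin at EC80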
An asterisk follows results filed as active; . = not tested or not shown. In the library only some 3% were active in any assay of this set; here they are far more common.

SMILES	5HT1E antag	5HT1a antag	5HT1a ag	5HT1E ag	S1P3 agonist	S1P1 ag pot
Cn1c(-c2ccccc2)cc2c3no[n+]([O-])c3ccc21	34*	44*	2	0	-2	38
CC(C)=C1C2CC2C2C(C(=O)O)C12 (configuration not stated)	6	1	0	0	0	1
CCNc1ccc(C(=O)OCC)cc1NC(=O)c1cccc(S(=O)(=O)N2CCOCC2)c1	6	6	-2	-1	-2	-4
CCc1nnc(NC(=O)CCN2C(=O)c3ccccc3C2=O)s1	-6	4	3	16*	-1	-27
CC1CC(C)(C)Nc2ccc(OC(=O)c3ccco3)cc21 (configuration not stated)	40*	51*	-4	1	-1	68
CCOc1cc(-c2nc(-c3ccncc3)no2)cc(OCC)c1OCC	-18	-3	1	0	0	-5
Cn1c(=O)c2c(nc(N3CCCCCC3)n2CC(=O)c2ccccc2)n(C)c1=O	6	5	-1	0	0	13
O=C(CCCN1Cc2ccccc2C1)c1ccc(F)cc1	1	27	22*	1	-2	-4
CCn1c(=O)c(C(=O)Nc2nc3ccccc3[nH]2)c(O)c2ccccc21	64*	57*	-2	3	0	55
Cc1cc(C(=O)CSc2nnnn2-c2ccc(O)cc2)c(C)n1Cc1ccc2c(c1)OCO2	8	18	1	1	0	61*
Cc1cccc(-c2cc3nc4c(c(N5CCCC(O)C5)n3n2)CCC4)c1 (configuration not stated)	50*	20	-2	0	-1	-8
CC(=O)NCc1ccc(C(=O)CSc2nnc(-c3ccncc3)n2Cc2ccccc2)o1	1	-2	0	12*	1	-15
c1ccc(Cn2c(CNc3nc4ccccc4n3CCN3CCOCC3)nc3ccccc32)cc1	15	20	1	0	0	4
CCCCOc1ccc(CN(C)c2ncnc(N)n2)cc1	32*	.	0	0	-6	4
COc1cc(OC)nc(NC(=O)NS(=O)(=O)c2ccc(OC(F)(F)F)cc2)n1	9	-1	-1	0	-1	-3
CCCn1c(Nc2nc3ccccc3n2C)nc2ccccc21	54*	59*	1	-1	1	-162
CS(=O)(=O)c1nc(-c2ccco2)cc(C(F)(F)F)n1	100*	103*	-5	-1	.	.
Cc1nnc(SCc2cn3ccsc3n2)n(N)c1=O	12	6	-1	0	-1	14
O=C(CSc1ccccc1)Nc1ccccc1N1CCOCC1	9	-3	-4	-1	0	-40
Cn1c(=O)oc2cc(S(=O)(=O)NCCN3CCCCCC3)ccc21	-2	4	-2	0	0	-19
CC1Oc2ccccc2N(CC(=O)N2CCc3ccccc32)C1=O (configuration not stated)	-4	5	-5	0	-1	7
Cc1ccc2c(c1)c1c(n2CC(O)Cn2c(C)nc3ccccc32)/C(=N\O)CCC1 (configuration not stated)	-25	28	-4	0	0	-43
CCC(C)(C(=O)NC1CCCC1)N(Cc1cccs1)C(C)=O (configuration not stated)	6	16	-2	0	.	.
Cc1sc2ncnc(Sc3nnc4sc5ccccc5n34)c2c1C	7	10	-4	-1	.	.
COc1ccc(-n2ncc3c(N4CCC(C)CC4)ncnc32)cc1	3	1	0	0	-1	-5
SMILES	5HT1E antag	5HT1a antag	5HT1a ag	5HT1E ag	S1P3 agonist	S1P1 ag pot
O=C(COC(=O)C1CCCCC1)Nc1ccc(N2CCCCC2)cc1	-6	-19	-2	0	.	.
COc1cc(CN2CCN(c3cccc(C)c3C)CC2)cc(OC)c1O	5	-2	-2	57*	-2	-18
Cc1ccc(-c2nn3c(-c4ccco4)nnc3c3ccccc23)cc1S(=O)(=O)N1CCOCC1	-9	3	3	-1	-2	-24
O=C1N(CN2CCC3(CC2)OCCO3)c2ccccc2C12OCCCO2	0	-10	-3	0	0	-7
COC(=O)COc1ccc(S(=O)(=O)NCc2cccnc2)cc1C	-6	-5	-1	0	-1	.
O=C(CCc1nc(-c2ccccc2F)no1)Nc1ccc(Oc2ccccc2)cc1	5	11	1	0	-1	128*
O=C(CN1CCN(Cc2ccccc2)CC1)c1ccc(Br)cc1	-4	-2	22*	2	-1	-3
Cc1ccc(C(=O)Nc2nc3ccccc3c(=O)s2)cc1	-5	67*	-2	0	1	-11
O=C(c1cccs1)N(Cc1ccco1)Cc1cc2ccccc2[nH]c1=O	-8	-1	51*	1	0	-37
CCCCn1c(=N)n(CC(O)COc2ccccc2)c2ccccc21 (configuration not stated)	17	54*	-4	-1	-1	1
COc1ccc(-c2nnc3sc(-c4cccs4)nn23)cc1OC	36*	-16	1	1	0	-29
Cc1c[nH]c2cccc(OCC(O)CNC(C)(C)C)c12 (configuration not stated)	1	82*	-3	2	0	-12
Cc1cc(C)nc(-n2nc(C)c(Sc3ccc(F)cc3)c2N)n1	-1	-12	11	0	60*	-74
COCCN1C(=O)c2ccccc2C(C(=O)N2CCN(c3ccccn3)CC2)C1c1ccc(F)cc1 (configuration not stated)	-13	6	-1	0	.	.
CCOC(=O)Nc1ccc2c(c1)ncn2C1CCCCC1	19	17	1	39*	0	7
O=S1(=O)Nc2c(ccc3cccnc23)-c2ccccc21	61*	74*	-4	7	-1	118*
CC(C)Sc1nc(N2CCOCC2)c2c(c1C#N)CC(C)(C)SC2	12	-10	2	1	0	2
CCOc1ccc(-c2nc(-c3ccncc3)no2)cc1OCC	-5	4	0	0	54*	111*

Bioassay records from PubChem.
